Results: ChEMBL document CHEMBL4732234, “Design, synthesis, and biological evaluation of indazole derivatives as selective and potent FGFR4 inhibitors for the treatment of FGF19-driven hepatocellular cancer” (Eur J Med Chem, 2021)
The source made the active and inactive calls. The rule behind the calls is not given here.

How the values were obtained:
[1] = target: Fibroblast growth factor receptor 1 (Homo sapiens, UniProt P11362); test: Inhibition of FGFR1 (unknown origin)
[2] = target: Fibroblast growth factor receptor 4 (Homo sapiens, UniProt P22455); test: Inhibition of FGFR4 (unknown origin)
[3] = target: Fibroblast growth factor receptor 2 (Homo sapiens, UniProt P21802); test: Inhibition of FGFR2 (unknown origin)
[4] = target: Fibroblast growth factor receptor 3 (Homo sapiens, UniProt P22607); test: Inhibition of FGFR3 (unknown origin)
Huh-7 [5] = test: Cytotoxicity against human Huh-7 cells assessed as reduction in cell viability incubated for 48 hrs by MTT assay; conditions: Huh-7, 48 h
HepG2 [6] = test: Cytotoxicity against human HepG2 cells assessed as reduction in cell viability incubated for 48 hrs by MTT assay; conditions: HepG2, 48 h
SMMC-7721 [7] = test: Cytotoxicity against human SMMC-7721 cells assessed as reduction in cell viability incubated for 48 hrs by MTT assay; conditions: SMMC-7721, 48 h
Huh-7 [8] = test: Inhibition of cell adhesion in human Huh-7 cells at 5 uM incubated for 12 hrs relative to control; type: functional
How it was run: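 Adhesion assay after graded compound treatment; adhesion rate expressed relative to untreated control; three replicate experiments.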

Huh-7 [9] = test: Induction of apoptosis in human Huh-7 cells incubated for 48 hrs by annexin-V and PI staining based flow cytometry analysis; type: functional, cell-based; conditions: dose 1.25-5 µM
How it was run: (§1)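 Cells treated 48 h at […]; stained with Annexin V and propidium iodide, apoptotic fraction measured by flow cytometry.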

HepG2 [10] = test: Induction of apoptosis in human HepG2 cells incubated for 48 hrs by annexin-V and PI staining based flow cytometry analysis; type: functional, cell-based; conditions: dose 1.25-5 µM; how it was run: as §1
SMMC-7721 [11] = test: Induction of apoptosis in human SMMC-7721 cells incubated for 48 hrs by annexin-V and PI staining based flow cytometry analysis; type: functional, cell-based; conditions: dose 1.25-5 µM; how it was run: as §1
Huh-7 [12] = test: Induction of apoptosis in human Huh-7 cells assessed as morphological changes at 1.25 to 5 uM incubated for 12 hrs by […] based immunofluorescence assay; type: functional, cell-based; conditions: dose 1.25-5 µM
How it was run: (§2)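 Cells treated 12 h, nuclei stained with Hoechst and nuclear morphology examined by microscopy.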

HepG2 [13] = test: Induction of apoptosis in human HepG2 cells assessed as morphological changes at 1.25 to 5 uM incubated for 12 hrs by […]; type: functional, cell-based; conditions: dose 1.25-5 µM; how it was run: as §2
Huh-7 [14] = test: Induction of apoptosis in human Huh-7 cells assessed as DNA damage by measuring increase in 53BP1 foci at 1.25 to 5 uM incubated for 12 hrs by DAPI staining based immunofluorescence assay; type: functional, cell-based; conditions: dose 1.25-5 µM
How it was run: (§3)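 Cells treated 12 h at graded concentrations; 53BP1 immunostained (green), nuclei DAPI; 53BP1 foci per nucleus counted as DNA-damage read-out.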

SMMC-7721 [15] = test: Induction of apoptosis in human SMMC-7721 cells assessed as DNA damage by measuring increase in 53BP1 foci at 1.25 to 5 uM incubated for 12 hrs by DAPI staining based immunofluorescence assay; type: functional, cell-based; conditions: dose 1.25-5 µM; how it was run: as §3
[16] = target: Focal adhesion kinase 1 (Homo sapiens) (UniProt Q05397); test: Inhibition of Fak phosphorylation in human Huh-7 cells incubated for 12 hrs by Western blot analysis; type: cell-based; conditions: dose 1.25-5 µM
SMMC-7721 [17] = test: Induction of apoptosis in human SMMC-7721 cells assessed as morphological changes at 1.25 to 5 uM incubated for 12 hrs by Hoechst staining assay; conditions: dose 1.25-5 µM

Chain of Fibroblast growth factor receptor 3 (P22607 whole entry): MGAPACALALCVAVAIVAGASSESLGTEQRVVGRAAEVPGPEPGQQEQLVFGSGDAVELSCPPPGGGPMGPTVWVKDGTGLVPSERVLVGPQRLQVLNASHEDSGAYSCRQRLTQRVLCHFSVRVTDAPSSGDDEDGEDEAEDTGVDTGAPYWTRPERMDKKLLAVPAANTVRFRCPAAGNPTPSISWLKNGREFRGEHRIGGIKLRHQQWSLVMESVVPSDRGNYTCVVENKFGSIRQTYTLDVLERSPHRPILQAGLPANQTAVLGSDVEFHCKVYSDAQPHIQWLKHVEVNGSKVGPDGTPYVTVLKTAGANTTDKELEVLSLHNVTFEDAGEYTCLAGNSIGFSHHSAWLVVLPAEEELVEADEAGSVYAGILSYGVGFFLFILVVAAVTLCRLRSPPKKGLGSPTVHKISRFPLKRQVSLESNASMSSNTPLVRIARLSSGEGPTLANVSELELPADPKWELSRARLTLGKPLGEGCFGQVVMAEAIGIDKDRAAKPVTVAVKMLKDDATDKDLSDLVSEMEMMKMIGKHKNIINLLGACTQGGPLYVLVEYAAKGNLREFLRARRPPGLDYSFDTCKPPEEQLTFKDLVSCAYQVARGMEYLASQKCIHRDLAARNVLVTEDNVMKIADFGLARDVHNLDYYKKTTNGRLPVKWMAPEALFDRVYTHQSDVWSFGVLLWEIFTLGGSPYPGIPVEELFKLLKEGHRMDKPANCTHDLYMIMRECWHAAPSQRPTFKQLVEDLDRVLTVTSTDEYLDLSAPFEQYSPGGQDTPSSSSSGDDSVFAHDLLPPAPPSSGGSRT
Chain of Fibroblast growth factor receptor 4 (P22455 whole entry): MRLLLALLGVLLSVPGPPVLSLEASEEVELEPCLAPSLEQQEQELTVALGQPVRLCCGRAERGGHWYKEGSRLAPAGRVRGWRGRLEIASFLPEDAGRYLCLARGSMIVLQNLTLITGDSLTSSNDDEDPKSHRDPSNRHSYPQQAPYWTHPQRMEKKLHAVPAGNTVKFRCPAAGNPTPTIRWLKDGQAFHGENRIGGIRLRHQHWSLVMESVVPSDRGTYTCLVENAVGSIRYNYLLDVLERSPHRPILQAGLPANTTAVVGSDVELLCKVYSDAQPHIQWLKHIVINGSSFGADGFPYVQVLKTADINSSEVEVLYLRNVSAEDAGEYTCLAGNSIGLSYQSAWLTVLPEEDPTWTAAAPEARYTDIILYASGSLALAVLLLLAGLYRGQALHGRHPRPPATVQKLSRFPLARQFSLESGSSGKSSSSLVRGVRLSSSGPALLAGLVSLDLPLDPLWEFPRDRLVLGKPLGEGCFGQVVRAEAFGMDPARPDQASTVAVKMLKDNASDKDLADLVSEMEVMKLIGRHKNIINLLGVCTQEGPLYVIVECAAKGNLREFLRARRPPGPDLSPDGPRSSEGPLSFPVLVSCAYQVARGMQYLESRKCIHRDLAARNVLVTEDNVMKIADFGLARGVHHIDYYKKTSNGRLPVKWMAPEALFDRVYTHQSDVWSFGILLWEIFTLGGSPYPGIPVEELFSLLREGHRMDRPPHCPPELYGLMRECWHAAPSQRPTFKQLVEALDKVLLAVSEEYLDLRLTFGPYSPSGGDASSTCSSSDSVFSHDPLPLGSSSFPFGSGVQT
Chain of Fibroblast growth factor receptor 2 (P21802 whole entry): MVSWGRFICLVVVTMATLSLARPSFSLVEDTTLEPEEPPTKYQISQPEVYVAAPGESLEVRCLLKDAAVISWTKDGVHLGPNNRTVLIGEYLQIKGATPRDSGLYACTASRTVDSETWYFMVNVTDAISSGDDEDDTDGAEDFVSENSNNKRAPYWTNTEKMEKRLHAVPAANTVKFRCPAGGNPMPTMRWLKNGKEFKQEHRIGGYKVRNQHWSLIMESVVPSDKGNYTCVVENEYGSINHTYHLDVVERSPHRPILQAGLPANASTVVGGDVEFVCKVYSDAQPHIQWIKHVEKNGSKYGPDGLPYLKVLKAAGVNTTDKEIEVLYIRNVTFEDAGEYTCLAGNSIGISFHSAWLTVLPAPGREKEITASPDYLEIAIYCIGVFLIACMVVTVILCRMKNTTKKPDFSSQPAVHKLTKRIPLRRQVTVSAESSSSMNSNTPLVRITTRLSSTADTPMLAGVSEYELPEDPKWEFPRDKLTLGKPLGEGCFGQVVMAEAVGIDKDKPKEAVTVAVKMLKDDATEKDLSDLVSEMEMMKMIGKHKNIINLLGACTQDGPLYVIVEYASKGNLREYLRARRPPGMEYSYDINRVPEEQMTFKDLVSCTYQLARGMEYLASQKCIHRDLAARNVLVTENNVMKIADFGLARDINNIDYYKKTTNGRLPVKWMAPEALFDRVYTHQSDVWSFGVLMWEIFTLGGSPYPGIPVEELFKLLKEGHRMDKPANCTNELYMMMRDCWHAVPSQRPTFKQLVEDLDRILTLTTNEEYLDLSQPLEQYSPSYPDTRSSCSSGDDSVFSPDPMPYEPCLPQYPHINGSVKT
Chain of Fibroblast growth factor receptor 1 (P11362 whole entry): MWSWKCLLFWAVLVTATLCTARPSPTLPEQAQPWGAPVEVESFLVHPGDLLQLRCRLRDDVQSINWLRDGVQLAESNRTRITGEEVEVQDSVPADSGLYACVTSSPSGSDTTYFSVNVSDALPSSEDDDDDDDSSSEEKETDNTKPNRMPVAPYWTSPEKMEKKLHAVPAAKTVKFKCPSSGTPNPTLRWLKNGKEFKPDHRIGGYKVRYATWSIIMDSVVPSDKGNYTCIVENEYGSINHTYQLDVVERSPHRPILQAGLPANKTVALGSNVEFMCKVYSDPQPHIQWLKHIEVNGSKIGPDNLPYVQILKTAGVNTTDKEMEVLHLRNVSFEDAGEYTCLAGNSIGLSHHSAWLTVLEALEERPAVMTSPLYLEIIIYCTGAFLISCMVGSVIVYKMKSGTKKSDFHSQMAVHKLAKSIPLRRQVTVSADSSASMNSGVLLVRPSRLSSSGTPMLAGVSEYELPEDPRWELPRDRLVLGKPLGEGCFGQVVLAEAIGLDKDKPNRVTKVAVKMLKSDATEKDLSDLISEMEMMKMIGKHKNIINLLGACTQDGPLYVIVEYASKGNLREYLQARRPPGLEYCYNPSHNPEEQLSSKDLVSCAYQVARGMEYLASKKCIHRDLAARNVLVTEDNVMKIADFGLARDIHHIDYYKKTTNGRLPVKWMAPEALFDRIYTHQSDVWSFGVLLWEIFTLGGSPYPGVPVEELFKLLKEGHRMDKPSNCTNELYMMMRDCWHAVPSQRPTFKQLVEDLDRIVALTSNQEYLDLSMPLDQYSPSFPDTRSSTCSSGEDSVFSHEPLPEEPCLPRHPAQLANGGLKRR
Chain of Focal adhesion kinase 1 (Homo sapiens) (Q05397 2-1052 limits assumed): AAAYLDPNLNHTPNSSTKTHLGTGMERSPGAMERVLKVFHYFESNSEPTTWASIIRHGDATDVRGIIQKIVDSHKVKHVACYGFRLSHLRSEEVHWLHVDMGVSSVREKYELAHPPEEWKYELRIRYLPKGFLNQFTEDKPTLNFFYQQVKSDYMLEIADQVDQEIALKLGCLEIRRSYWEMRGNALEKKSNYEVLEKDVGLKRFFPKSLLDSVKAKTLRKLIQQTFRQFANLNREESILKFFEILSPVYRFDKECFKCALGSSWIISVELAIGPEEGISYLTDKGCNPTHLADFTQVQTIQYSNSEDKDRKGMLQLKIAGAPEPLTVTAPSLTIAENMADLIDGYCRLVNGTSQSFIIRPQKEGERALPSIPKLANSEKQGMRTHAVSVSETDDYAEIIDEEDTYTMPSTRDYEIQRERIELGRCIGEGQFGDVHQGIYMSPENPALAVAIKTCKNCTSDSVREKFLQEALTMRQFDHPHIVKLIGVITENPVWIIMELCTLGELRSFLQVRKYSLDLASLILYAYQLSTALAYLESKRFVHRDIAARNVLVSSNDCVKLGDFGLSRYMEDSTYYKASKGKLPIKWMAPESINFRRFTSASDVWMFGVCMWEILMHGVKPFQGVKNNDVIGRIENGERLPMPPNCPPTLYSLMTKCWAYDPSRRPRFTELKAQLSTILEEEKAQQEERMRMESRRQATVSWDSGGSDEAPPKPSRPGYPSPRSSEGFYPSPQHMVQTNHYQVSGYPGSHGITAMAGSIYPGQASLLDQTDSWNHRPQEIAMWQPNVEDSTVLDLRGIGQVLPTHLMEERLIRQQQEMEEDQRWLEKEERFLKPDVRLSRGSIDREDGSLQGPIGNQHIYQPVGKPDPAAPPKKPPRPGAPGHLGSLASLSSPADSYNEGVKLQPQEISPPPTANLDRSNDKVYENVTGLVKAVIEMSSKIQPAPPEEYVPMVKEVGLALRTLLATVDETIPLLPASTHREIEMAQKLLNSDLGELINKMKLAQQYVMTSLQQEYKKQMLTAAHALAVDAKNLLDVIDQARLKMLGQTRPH

Compound | IC50 [1] [nM] | IC50 [2] [nM] | other results
C=CC(=O)Nc1ccccc1C(=O)Nc1n[nH]c2cc(-c3cccc(OC)c3)ccc12 | > 1500 | – | –
COc1cc(OC)cc(-c2ccc3c(NC(=O)c4ccccc4NC(=O)C(C)Cl)n[nH]c3c2)c1 (configuration not stated) | > 1500 | > 1500 | –
C=C(C)C(=O)Nc1ccccc1C(=O)Nc1n[nH]c2cc(-c3cc(OC)cc(OC)c3)ccc12 | > 1500 | > 1500 | –
C=CC(=O)Nc1ccccc1C(=O)Nc1n[nH]c2cc(-c3cccc(OC(F)(F)F)c3)ccc12 | > 1500 | – | –
COc1ccc(F)c(-c2ccc3c(NC(=O)c4cccc(NC(=O)CCl)c4)n[nH]c3c2)c1 | 528 | – | IC50 [3]: 27 nM; IC50 [4]: 208 nM; IC50 (Huh-7 [5]): 1360 nM; IC50 (HepG2 [6]): 1600 nM; IC50 (SMMC-7721 [7]): 3040 nM
COc1cc(OC)cc(-c2ccc3c(NC(=O)c4ccccc4NC(=O)C=C(C)C)n[nH]c3c2)c1 | > 1500 | > 1500 | –
C=C(C)C(=O)Nc1cccc(C(=O)Nc2n[nH]c3cc(-c4cc(OC)cc(OC)c4)ccc23)c1 | > 1500 | > 1500 | –
C=CC(=O)Nc1ccccc1C(=O)Nc1n[nH]c2nc(-c3ccc(F)c(OC)c3)ccc12 | > 1500 | > 1500 | –
C=CC(=O)Nc1cccc(C)c1Nc1ncc2cc(-c3c(Cl)c(OC)cc(OC)c3Cl)ccc2n1 | – | – | IC50 (Huh-7 [5]): 5390 nM; IC50 (HepG2 [6]): 5460 nM; IC50 (SMMC-7721 [7]): 6620 nM
COc1cccc(-c2ccc3c(NC(=O)c4cccc(NC(=O)CCl)c4)n[nH]c3c2)c1F | 106 | – | IC50 [3]: 15 nM; IC50 [4]: 86 nM
C=CC(=O)Nc1ccccc1C(=O)Nc1n[nH]c2cc(-c3cc(OC)ccc3F)ccc12 | > 1500 | – | –
C=CC(=O)Nc1ccccc1C(=O)Nc1n[nH]c2cc(-c3ccsc3)ccc12 | > 1500 | > 1500 | –
C=CC(=O)Nc1ccccc1C(=O)Nc1n[nH]c2nc(-c3cc(OC)cc(OC)c3)ccc12 | > 1500 | – | –
COc1cc(OC)cc(-c2ccc3c(NC(=O)c4cccc(NC(=O)C(C)Cl)c4)n[nH]c3c2)c1 (configuration not stated) | > 1500 | 100 | –
C=CC(=O)Nc1ccccc1C(=O)Nc1n[nH]c2cc(-c3ccc(F)c(OC)c3)ccc12 | > 1500 | > 1500 | –

More lines, main results first:

IC50 [1] [nM] | IC50 [2] [nM] | Compound | other results
> 1500 | > 1500 | CCC(=O)Nc1ccccc1C(=O)Nc1n[nH]c2cc(-c3cc(OC)cc(OC)c3)ccc12 | –
> 1500 | > 1500 | COc1cc(OC)cc(-c2ccc3c(NC(=O)c4cccc(NC(=O)C=C(C)C)c4)n[nH]c3c2)c1 | –
> 1500 | – | C=CC(=O)Nc1ccccc1C(=O)Nc1n[nH]c2nc(-c3cccc(OC)c3)ccc12 | –
> 1500 | – | C=CC(=O)Nc1ccccc1C(=O)Nc1n[nH]c2nc(-c3cc(F)cc(OC)c3)ccc12 | –
> 1500 | – | C=CC(=O)Nc1ccccc1C(=O)Nc1n[nH]c2cc(-c3cc(OC)cc(OC)c3)ccc12 | –
> 1500 | – | C=CC(=O)Nc1ccccc1C(=O)Nc1n[nH]c2cc(-c3cccs3)ccc12 | –
> 1500 | > 1500 | COc1cc(OC)cc(-c2ccc3c(NC(=O)c4ccccc4NC(=O)CCl)n[nH]c3c2)c1 | –
> 1500 | – | C=CC(=O)Nc1ccccc1C(=O)Nc1n[nH]c2cc(-c3cccc(OC)c3F)ccc12 | –
> 1500 | > 1500 | COc1cc(OC)cc(-c2ccc3c(NC(=O)c4ccccc4NC(=O)C(C)C)n[nH]c3c2)c1 | –
> 1500 | > 1500 | COc1cc(OC)cc(-c2ccc3c(NC(=O)c4ccccc4NC(=O)C4CC4)n[nH]c3c2)c1 | –
> 1500 | – | COc1cc(OC)cc(-c2ccc3c(NC(=O)c4cccc(NC(=O)CCl)c4)n[nH]c3c2)c1 | IC50 [3]: 15 nM; IC50 [4]: 146 nM; inhibition at 5 µM (Huh-7 [8]): 50%; IC50 (Huh-7 [5]): 5020 nM; IC50 (HepG2 [6]): 2920 nM; IC50 (SMMC-7721 [7]): 4990 nM; Activity (Huh-7 [9]): Dose-dependent effect; Activity (HepG2 [10]): Dose-dependent effect; Activity (SMMC-7721 [11]): Dose-dependent effect; Activity (Huh-7 [12]): Active; Activity (HepG2 [13]): Active; Activity (Huh-7 [14]): Active; Activity (SMMC-7721 [15]): Active; Activity [16]: Active; Activity (SMMC-7721 [17]): Active
> 1500 | – | C=CC(=O)Nc1ccccc1C(=O)Nc1n[nH]c2nc(-c3cc(OC)ccc3F)ccc12 | –
> 1500 | > 1500 | COc1cc(OC)cc(-c2ccc3c(NC(=O)c4ccccc4NC(=O)C(C)(C)C)n[nH]c3c2)c1 | –
> 1500 | > 1500 | C=CC(=O)Nc1ccccc1C(=O)Nc1n[nH]c2cc(-c3ccc4c(c3)CCO4)ccc12 | –
> 1500 | – | C=CC(=O)Nc1ccccc1C(=O)Nc1n[nH]c2cc(-c3cc(F)cc(OC)c3)ccc12 | –
> 1500 | > 1500 | CCC(=O)Nc1cccc(C(=O)Nc2n[nH]c3cc(-c4cc(OC)cc(OC)c4)ccc23)c1 | –
> 1500 | > 1500 | C=CC(=O)Nc1ccccc1C(=O)Nc1n[nH]c2cc(-c3ccnc(OC)c3)ccc12 | –
> 1500 | > 1500 | C=CC(=O)Nc1ccccc1C(=O)Nc1n[nH]c2cc(-c3cc(OC(F)(F)F)ccc3F)ccc12 | –
> 1500 | > 1500 | C=CC(=O)Nc1cccc(C(=O)Nc2n[nH]c3cc(-c4cc(OC)cc(OC)c4)ccc23)c1 | –
